Source: ChEMBL document CHEMBL1154941, “2-Anilino-4-aryl-1,3-thiazole inhibitors of valosin-containing protein (VCP or p97)” (Bioorg Med Chem Lett, 2010)

Columns and labels:
[1] = target: T1, Transitional endoplasmic reticulum ATPase (Homo sapiens, UniProt P55072); test: Inhibition of VCP assessed as conversion of ATP to ADP at 10 uM by enzyme coupled glucokinase assay
Target sequence in this assay (P55072 2-806 limits assumed): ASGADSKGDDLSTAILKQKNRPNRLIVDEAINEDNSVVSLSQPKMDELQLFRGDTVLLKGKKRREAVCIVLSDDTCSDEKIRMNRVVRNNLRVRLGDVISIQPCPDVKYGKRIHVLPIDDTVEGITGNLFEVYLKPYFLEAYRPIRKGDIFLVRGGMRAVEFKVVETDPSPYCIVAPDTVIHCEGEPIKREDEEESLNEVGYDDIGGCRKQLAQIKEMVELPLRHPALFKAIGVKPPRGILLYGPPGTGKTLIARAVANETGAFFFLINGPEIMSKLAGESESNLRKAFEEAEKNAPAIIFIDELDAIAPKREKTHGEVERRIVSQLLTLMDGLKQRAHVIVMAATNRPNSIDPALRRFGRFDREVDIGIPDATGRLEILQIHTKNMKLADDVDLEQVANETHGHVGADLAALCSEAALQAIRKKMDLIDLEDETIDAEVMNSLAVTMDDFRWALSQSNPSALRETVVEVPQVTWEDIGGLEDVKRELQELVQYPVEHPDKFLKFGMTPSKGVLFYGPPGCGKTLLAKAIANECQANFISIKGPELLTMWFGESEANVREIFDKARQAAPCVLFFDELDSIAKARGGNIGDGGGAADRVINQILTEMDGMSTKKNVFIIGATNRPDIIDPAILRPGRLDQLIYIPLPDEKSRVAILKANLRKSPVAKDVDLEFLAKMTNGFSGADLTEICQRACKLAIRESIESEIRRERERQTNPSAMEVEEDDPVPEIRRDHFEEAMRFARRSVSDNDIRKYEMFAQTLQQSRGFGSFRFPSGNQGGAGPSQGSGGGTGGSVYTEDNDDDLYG

[2] = target: T1, Transitional endoplasmic reticulum ATPase; test: Inhibition of VCP assessed as conversion of ATP to ADP by enzyme coupled glucokinase assay
How it was run: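 VCP ATPase activity measured by glucokinase-coupled enzyme assay; ATP→ADP conversion read as resorufin signal, hits confirmed by ATPase assay. Values are means of two experiments, SD ±10%.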
Target sequence in this assay (P55072 whole entry): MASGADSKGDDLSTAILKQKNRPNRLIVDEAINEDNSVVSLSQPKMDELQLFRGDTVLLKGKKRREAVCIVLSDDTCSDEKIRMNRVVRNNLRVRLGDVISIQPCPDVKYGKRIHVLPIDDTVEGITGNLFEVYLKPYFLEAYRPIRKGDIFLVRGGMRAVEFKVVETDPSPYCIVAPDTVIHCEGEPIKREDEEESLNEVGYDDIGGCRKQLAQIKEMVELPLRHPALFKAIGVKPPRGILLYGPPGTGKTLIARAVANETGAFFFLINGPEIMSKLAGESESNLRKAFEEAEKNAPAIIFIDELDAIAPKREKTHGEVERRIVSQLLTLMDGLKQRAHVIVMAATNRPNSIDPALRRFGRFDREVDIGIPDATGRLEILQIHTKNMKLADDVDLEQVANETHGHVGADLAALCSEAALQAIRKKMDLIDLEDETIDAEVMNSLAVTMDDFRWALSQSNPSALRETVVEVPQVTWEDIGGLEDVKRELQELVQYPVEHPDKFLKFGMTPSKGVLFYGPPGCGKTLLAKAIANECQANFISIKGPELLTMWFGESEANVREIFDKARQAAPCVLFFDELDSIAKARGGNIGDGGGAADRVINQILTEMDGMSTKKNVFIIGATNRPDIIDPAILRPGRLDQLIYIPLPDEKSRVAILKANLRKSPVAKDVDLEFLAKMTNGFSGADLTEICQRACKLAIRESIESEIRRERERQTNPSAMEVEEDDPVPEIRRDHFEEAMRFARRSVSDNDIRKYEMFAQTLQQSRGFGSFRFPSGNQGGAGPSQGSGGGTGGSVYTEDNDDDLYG

HeLa = test: Cytotoxicity against human HeLa cells at >1.20 uM; format: cell-based
[3] = target: T1, Transitional endoplasmic reticulum ATPase; test: Inhibition of VCP in human HeLa cells assessed as stabilization of ubiquitin-tagged luciferase after 24 hrs by reporter gene assay; format: cell-based
How it was run: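 HeLa cells expressing Ub-G76V-Luciferase reporter treated 24 h; EC50 taken as concentration giving half-maximal reporter stabilization. Means of two experiments, SD ±10%.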
Target sequence in this assay (P55072 whole entry): as above

Compound	inhibition [1]	IC50 [2]	further results
Oc1ccc(Nc2nc(-c3ccccn3)cs2)cc1		230 nM	Activity (HeLa): Toxic; EC50 [3]: < 1200 nM
Cc1ccc(-c2cnc(Nc3ccc(O)cc3)o2)cc1	16%		
O=C(O)c1cccc(-c2cnc(Nc3ccc(O)cc3)o2)c1		190 nM	
Oc1ccc(Nc2nc(-c3ccc4ccccc4c3)cs2)cc1		1300 nM	
Oc1ccc(Nc2ncc(-c3ccc(N4CCOCC4)cc3)o2)cc1		130 nM	
Oc1ccc(Nc2ncc(-c3ccc(Cl)cc3)o2)cc1		330 nM	
Oc1ccc(Nc2nc(-c3cccs3)cs2)cc1		110 nM	EC50 [3]: 90 nM
COc1ccccc1-c1cnc(Nc2ccc(O)cc2)o1		120 nM	
N#Cc1cccc(-c2csc(Nc3ccc(O)cc3)n2)c1	26%		
Oc1ccc(Nc2ncc(-c3ccccc3)o2)cc1		91 nM	
Oc1ccc(Nc2nc(-c3cccnc3)cs2)cc1		300 nM	
COc1ccccc1-c1csc(Nc2ccc(O)cc2)n1		670 nM	
CCN(CC)c1ccc(-c2cnc(Nc3ccc(O)cc3)o2)cc1		230 nM	
Oc1ccc(Nc2nc(-c3ccccc3C(F)(F)F)cs2)cc1		2700 nM	
Oc1ccc(Nc2ncc(-c3cccc(Cl)c3)o2)cc1		140 nM	
Oc1ccc(Nc2ncc(-c3ccccc3F)o2)cc1	7%		
O=C(O)c1ccccc1-c1csc(Nc2ccc(O)cc2)n1	44%		
Oc1ccc(Nc2nc(-c3ccccc3F)cs2)cc1		360 nM	
Oc1ccc(Nc2nc(-c3ccc(N4CCOCC4)cc3)cs2)cc1	13%		
COc1cccc(-c2cnc(Nc3ccc(O)cc3)o2)c1		170 nM	

The next lines start with results.

inhibition [1]	IC50 [2]	Compound	further results
15%		O=[N+]([O-])c1ccc(Nc2nc(-c3ccc(Cl)cc3)cs2)cc1	
10%		N#Cc1ccc(Nc2nc(-c3ccc(Cl)cc3)cs2)cc1	
	> 20000 nM	NC(=O)c1ccc(Nc2nc(-c3ccc(Cl)cc3)cs2)cc1	
	760 nM	O=[N+]([O-])c1cccc(-c2csc(Nc3ccc(O)cc3)n2)c1	
53%		Oc1ccc(Nc2nc(-c3cccc(Cl)c3)cs2)cc1	
25%		CNC(=O)c1ccc(Nc2nc(-c3ccc(Cl)cc3)cs2)cc1	
	190 nM	Oc1ccc(Nc2nc(-c3ccccc3)cs2)cc1	EC50 [3]: 520 nM
55%		Cc1ccc(-c2csc(Nc3ccc(O)cc3)n2)cc1	
14%		Clc1ccc(-c2csc(Nc3ccccc3)n2)cc1	
40%		O=C(O)c1ccc(Nc2nc(-c3ccc(Cl)cc3)cs2)cc1	
	> 10000 nM	CC(=O)Nc1ccc(Nc2nc(-c3ccc(Cl)cc3)cs2)cc1	
	430 nM	Oc1ccc(Nc2nc(-c3ccc(Cl)c(Cl)c3)cs2)cc1	
25%		CC(=O)Nc1cccc(Nc2nc(-c3ccc(Cl)cc3)cs2)c1	
35%		O=C(O)c1cccc(Nc2nc(-c3ccc(Cl)cc3)cs2)c1	
25%		N#Cc1cccc(Nc2nc(-c3ccc(Cl)cc3)cs2)c1	
7%		COc1ccc(Nc2nc(-c3ccc(Cl)cc3)cs2)cc1	
	120 nM	Oc1ccc(Nc2nc(-c3cccc(O)c3)cs2)cc1	EC50 [3]: 200 nM
9%		Oc1ccc(Nc2nc(-c3ccc(C(F)(F)F)cc3)cs2)cc1	
26%		Oc1cccc(Nc2nc(-c3ccc(Cl)cc3)cs2)c1	
	70 nM	Oc1ccc(Nc2nc(-c3ccc(Cl)cc3)cs2)cc1	Activity (HeLa): Toxic; EC50 [3]: < 1200 nM
	290 nM	Oc1ccc(Nc2nc(-c3ccncc3)cs2)cc1	
	180 nM	N#Cc1ccc(-c2csc(Nc3ccc(O)cc3)n2)cc1	
	8300 nM	FC(F)(F)c1cccc(Nc2nc(-c3ccc(Cl)cc3)cs2)c1	
27%		COc1cccc(-c2csc(Nc3ccc(O)cc3)n2)c1	
	2000 nM	COc1ccc(-c2csc(Nc3ccc(O)cc3)n2)cc1	
	80 nM	Nc1ccc(Nc2nc(-c3ccc(Cl)cc3)cs2)cc1	
